This is a sample that favours compounds with a hit; in the whole collection about 2.8% have one here.
PAFAH2 inh – inhibitors of human PAFAH2; Q99487; recombinant PAFAH2, FP-rhodamine activity probe, fluorescence polarization; inhibition, % at 3.39 µM; 0.99% of 340,000 active;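 active = inhibition above the mean over all tested compounds plus 3 SD, cut at about 30% in these data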;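 also: inhibitors block probe labeling of enzyme so polarization drops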
ABHD4 inh – ABHD4 (mouse) inhibition, primary FP screen; inhibition, % at 8.92 µM; 0.54% of 370,000 active; Q8VD66; purified mABHD4, FP-Rh probe fluorescence polarization; AID 720543;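 active = inhibition exceeding the mean over every tested compound plus 3 SD, cut at about 30% in these data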
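Assay system: mABHD4 protein; medium: HEPES pH 7.0, NaCl, Pluronic buffer; dosing: 8.92 µM, single dose; schedule: 45 min + 60 min at 25 °C; signal: FP readout, ex 525 nm / em 598 nm; read-out: normalized percent inhibition of probe labeling; repeats: single replicate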
PAFAH1B2 inh – inhibitors of human PAFAH1B2. recombinant PAFAH1B2, FP-rhodamine activity probe, fluorescence polarization. inhibition, % at 3.39 µM. 1.2% of 340,000 active;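 active = inhibition above the mean of all tested compounds plus 3 SD, cut at about 24% in these data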
Target sequence (P68402 whole entry, looked up): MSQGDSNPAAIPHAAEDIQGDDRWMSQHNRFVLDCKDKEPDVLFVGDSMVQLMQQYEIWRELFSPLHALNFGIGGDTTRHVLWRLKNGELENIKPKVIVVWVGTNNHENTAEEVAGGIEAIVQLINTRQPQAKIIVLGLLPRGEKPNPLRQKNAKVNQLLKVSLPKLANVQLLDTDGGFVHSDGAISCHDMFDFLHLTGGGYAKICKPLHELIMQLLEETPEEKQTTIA
pPAFAH FP inh – pPAFAH (human) enzyme inhibition; inhibition, % at 3.39 µM; recombinant pPAFAH, FP-rhodamine probe fluorescence polarization; 1.5% of 330,000 active;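 active = inhibition above the mean inhibition across the screen plus 3 SD, cut at about 25% in these data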;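 also: inhibitors block binding of the rhodamine activity-based probe so polarization drops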
HTRA1 inh – blocks human HTRA1 serine peptidase; Q92743; recombinant HTRA1, FP-rhodamine activity-based probe, fluorescence polarization; inhibition, % at 5.96 µM; 0.5% of 340,000 active; in the data active = inhibition above about 36%
PAFAH1B3 inh – PAFAH1B3 (human) inhibition; 0.28% of 340,000 active; inhibition, % at 3.39 µM; AID 492972; recombinant PAFAH1B3, FP-rhodamine probe, fluorescence polarization;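 active = inhibition above the screen-wide average of all tested compounds plus 3 SD, cut at about 25% in these data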
Target sequence (Q15102 whole entry, looked up): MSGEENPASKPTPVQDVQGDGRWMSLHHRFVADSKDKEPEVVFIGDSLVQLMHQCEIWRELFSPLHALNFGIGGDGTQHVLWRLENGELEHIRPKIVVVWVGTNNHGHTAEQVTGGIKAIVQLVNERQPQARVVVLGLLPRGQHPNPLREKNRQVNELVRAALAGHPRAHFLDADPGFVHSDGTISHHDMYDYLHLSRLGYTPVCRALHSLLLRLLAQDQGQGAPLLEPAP
HTRA1 inh conf – confirmation of human HTRA1 inhibitors; recombinant HTRA1, FP-rhodamine activity-based probe, fluorescence polarization; 66% of 1,600 active; shares compounds with HTRA1 inh; inhibition, % at 5.96 µM;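 active = mean inhibition over three repeats above a set limit taken from the earlier primary screen, cut at about 37% in these data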;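 also: inhibitors block probe binding so polarization drops and inhibition rises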
mABHD4 conf – ABHD4 (mouse) inhibition, FP confirmation | shares compounds with ABHD4 inh | purified mABHD4, FP-Rh probe fluorescence polarization | inhibition, % at 8.92 µM | 55% of 1,800 active | AID 720658;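 active = mean inhibition across replicates above the hit cutoff set in the primary screen, cut at about 30% in these data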
Large screens that a line does not name were inactive (follow-up assays come after a bar, where shown).

CC(C)c1ccc(CNc2ccc(N3CCOCC3)cc2)cc1	ABHD4 inh 30, HTRA1 inh 57 | HTRA1 inh conf inactive | mABHD4 conf inactive
Cc1cc2c(c(=O)o1)C(c1ccc([N+](=O)[O-])o1)C(C#N)=C(N)O2 (stereo unspecified)	ABHD4 inh 32 (no result: PAFAH2 inh, PAFAH1B2 inh, HTRA1 inh, PAFAH1B3 inh) | mABHD4 conf inactive
O=C1C=C(NCCc2cc(Br)c(O)c(Br)c2)C(=O)c2ncccc21	PAFAH2 inh 37, ABHD4 inh 48, PAFAH1B2 inh 28, HTRA1 inh 53, PAFAH1B3 inh 68 (no result: pPAFAH FP inh) | HTRA1 inh conf 43 | mABHD4 conf 51
N#CC(C#N)=c1ccc2c(c1)N1C3=C(CCCC3)CC3CCCCC31N=2 (stereo unspecified)	none
O=C(OCC#CCSc1nnc(-c2cccc3ccccc23)o1)c1cccc(F)c1	none (no result: PAFAH2 inh, PAFAH1B2 inh, pPAFAH FP inh, HTRA1 inh, PAFAH1B3 inh)
O=c1oc(-c2ccc(O)c(O)c2)cc2cccc(O)c12	ABHD4 inh 35, pPAFAH FP inh 25, HTRA1 inh 62 | HTRA1 inh conf 68 | mABHD4 conf 34
Nc1[nH]c(C(=O)c2ccccc2)c(-c2cccnc2)c1C(=O)NCCc1c[nH]c2ccccc12	none (no result: PAFAH2 inh, PAFAH1B2 inh, pPAFAH FP inh, HTRA1 inh, PAFAH1B3 inh)
COc1ccc(OC)c(NC(=O)COC(=O)c2ccc(S(=O)(=O)N3CCOCC3)cc2)c1	none
COc1cc(C(C[N+](=O)[O-])c2c(C)cc3ccccn23)ccc1O (stereo unspecified)	ABHD4 inh 30, HTRA1 inh 40 | HTRA1 inh conf 40 | mABHD4 conf inactive
COc1ccc(C2OC34CCCCC3C(C#N)(C#N)C2(C#N)C(=N)O4)cc1 (stereo unspecified)	PAFAH2 inh 61, ABHD4 inh 34, PAFAH1B2 inh 46, HTRA1 inh 36, PAFAH1B3 inh 50 | HTRA1 inh conf 43 | mABHD4 conf 52
CCCC1CCC2(CCC(=O)N2CCOC)CC1 (stereo unspecified)	none (no result: PAFAH2 inh, PAFAH1B2 inh, pPAFAH FP inh, HTRA1 inh, PAFAH1B3 inh)
CC1=CC(C)(C)Nc2ccc(Cc3ccc4c(c3)C(C)=CC(C)(C)N4)cc21	ABHD4 inh 31, HTRA1 inh 51 | HTRA1 inh conf 37 | mABHD4 conf 33
Cc1cccc2sc(NNC(=O)c3cc(=O)c4ccccc4o3)nc12	ABHD4 inh 30, pPAFAH FP inh 27, HTRA1 inh 38 | HTRA1 inh conf 64 | mABHD4 conf 44
CCCCN1C(=O)N2Cc3cc(OC)ccc3C2CS1(=O)=O (stereo unspecified)	none (no result: PAFAH2 inh, PAFAH1B2 inh, pPAFAH FP inh, HTRA1 inh, PAFAH1B3 inh)
O=C1c2ccccc2-c2onc3c(N4CCN(CCO)CC4)cc(N4CCN(C(=O)c5ccco5)CC4)c1c23	ABHD4 inh 35, pPAFAH FP inh 29, HTRA1 inh 67 | HTRA1 inh conf 72 | mABHD4 conf 43
O=C(Cc1ccccc1)NC1CCCCN(Cc2cccc(Cl)c2)C1=O (stereo unspecified)	none (no result: PAFAH2 inh, PAFAH1B2 inh, pPAFAH FP inh, HTRA1 inh, PAFAH1B3 inh)
Cc1cc(NCCCN2CCOCC2)n2ncc(-c3ccccc3)c2n1	none
Oc1cccc(/C=N/NC(=S)Nc2cccnc2)c1O	ABHD4 inh 31, HTRA1 inh 42 | HTRA1 inh conf inactive | mABHD4 conf inactive
Cc1ccccc1CNC(=O)C1CCCN(c2ncccn2)C1 (stereo unspecified)	none (no result: PAFAH2 inh, PAFAH1B2 inh, pPAFAH FP inh, HTRA1 inh, PAFAH1B3 inh)
CCCc1ccc(C(C)NC(=S)NCc2ccc(F)cc2)cc1 (stereo unspecified)	none
Oc1ccc(-c2csc(Nc3ccc4c(c3)OCO4)n2)c(O)c1	none (no result: pPAFAH FP inh)
O=C(NC1CC1)C1CCN(S(=O)(=O)c2cc(Cl)ccc2Cl)CC1	none
C#CCNC(=O)C[C@@H]1C(=O)N(Cc2ccc(OC)cc2)C2=CCN(C(=O)OC(C)(C)C)C[C@]21C(=O)OCC	none (no result: PAFAH2 inh, PAFAH1B2 inh, pPAFAH FP inh, HTRA1 inh, PAFAH1B3 inh)
O=[N+]([O-])c1ccc2c([N+](=O)[O-])ccc3c2c1CC3	ABHD4 inh 40, HTRA1 inh 54 (no result: PAFAH2 inh, PAFAH1B2 inh, pPAFAH FP inh, PAFAH1B3 inh) | HTRA1 inh conf 38 | mABHD4 conf 90
COc1cc(-c2ccc(Nc3ccccc3C(=O)O)c(OC)c2)ccc1Nc1ccccc1C(=O)O	PAFAH2 inh 54, ABHD4 inh 54, HTRA1 inh 42, PAFAH1B3 inh 29 (no result: pPAFAH FP inh) | HTRA1 inh conf 56 | mABHD4 conf 80
